Test results from ChEMBL document CHEMBL1821590, “Novel dihydropyrimidines and its pyrazole derivatives: synthesis and pharmacological screening” (Eur J Med Chem, 2011).
Values after ≈ are worked out from the molar mass of the structure shown.

How the values were obtained:
Format in all cases: functional
[1] = Antioxidant activity assessed as nitric oxide radical scavenging activity after 150 mins
Summary of the method: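 10 mM sodium nitroprusside (4 mL), PBS pH 7.4 (1 mL) and sample or ascorbic acid in DMSO (1 mL, 12.5–100 µg/mL), incubated 150 min at 25 °C. Nitrite detected with sulphanilic acid (5 min) then naphthylethylenediamine (30 min, diffused light). Read at […]. Triplicate. % inhibition = [1 − (Vt/Vc)] × 100. IC50 derived from it.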

[2] = Antioxidant activity assessed as hydrogen peroxide scavenging activity after 10 mins
Summary of the method: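 H2O2 (20 mM) in PBS pH 7.4. 1 mL of sample or ascorbic acid in methanol (12.5–100 µg/mL) added to 2 mL H2O2 solution. A230 read after 10 min. % inhibition = [1 − (Vt/Vc)] × 100. Triplicate, averaged. IC50 derived from % inhibition across concentrations.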

[3] = Antioxidant activity assessed as inhibition of lipid peroxidation using egg lecithin liposomes incubated for 1 hr
Summary of the method: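 Egg lecithin (3 mg/mL, phosphate buffer pH 7.4) sonicated 10 min to form liposomes. Sample or ascorbic acid (12.5–100 µg/mL) added. Peroxidation induced with FeCl3 and L-ascorbic acid, 1 h at 37 °C. Stopped with HCl/TCA/TBA/BHA, boiled 15 min, centrifuged, supernatant read at 532 nm. Triplicate. % inhibition vs control. IC50 derived.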

[4] = Antioxidant activity assessed as potassium ferricyanide ion reducing power after 20 mins
Summary of the method: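 Oyaizu method. Samples or ascorbic acid in DMF (12.5–100 µg/mL) mixed with 0.2 M phosphate buffer pH 6.6 and 1% potassium ferricyanide, 20 min at 50 °C. 10% TCA added, centrifuged. Supernatant mixed with water and 0.1% FeCl3, read at 700 nm. % = [(Vt/Vc) − 1] × 100. IC50 derived.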

[5] = Antiinflammatory activity assessed as inhibition of albumin denaturation at 100 ug/ml by UV-visible spectrophotometry
Summary of the method: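 Compounds dissolved in minimal DMF, diluted in PBS pH 7.4 (final DMF <2.5%). 1 mL test solution (100 µg/mL) plus 1 mL 1% albumin in PBS, 15 min at 27 ± 1 °C, then heated 10 min at 60 ± 1 °C. After cooling, turbidity read at 660 nm. % inhibition = [(Vt/Vc) − 1] × 100 against a no-drug control. Triplicate, averaged. Diclofenac standard.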

Metaphire posthuma [6] = assay: Anthelmintic activity against Pheretima posthuma assessed as time taken for complete parasite paralysis at 0.1% w/v
Summary of the method: (§1)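 Earthworms (Pheretima posthuma) exposed to test solutions at 0.1, 0.2 and 0.5% w/v; time in minutes to complete paralysis (worms motionless) recorded. Albendazole as standard. Mean of three determinations ± S.D.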

Metaphire posthuma [7] = assay: Anthelmintic activity against Pheretima posthuma assessed as time taken for complete parasite paralysis at 0.2% w/v; summary of the method: as §1
Metaphire posthuma [8] = assay: Anthelmintic activity against Pheretima posthuma assessed as time taken for complete parasite paralysis at 0.5% w/v; summary of the method: as §1
Metaphire posthuma [9] = assay: Anthelmintic activity against Pheretima posthuma assessed as time taken for parasite death at 0.1% w/v
Summary of the method: (§2)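 Earthworms (Pheretima posthuma, spelled Perituma posthuma in text) exposed to test compounds at 0.1, 0.2 and 0.5% w/v. Albendazole served as standard, with an untreated control. Paralysis was recorded as the time until worms became motionless, then time to death was recorded, in minutes. Each value is the mean of three determinations with S.D.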

Metaphire posthuma [10] = assay: Anthelmintic activity against Pheretima posthuma assessed as time taken for parasite death at 0.2% w/v; summary of the method: as §2
Metaphire posthuma [11] = assay: Anthelmintic activity against Pheretima posthuma assessed as time taken for parasite death at 0.5% w/v; summary of the method: as §2
Escherichia coli [12] = assay: Antimicrobial activity against Escherichia coli at 25 ug/ml by agar plate diffusion technique; conditions: read-out: IZ
Summary of the method: (§3)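 Agar plate diffusion against E. coli, P. aeruginosa, S. aureus and B. subtilis, with compounds at 25, 50 and 100 µg/mL. Streptomycin as standard.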

Escherichia coli [13] = assay: Antimicrobial activity against Escherichia coli at 50 ug/ml by agar plate diffusion technique; conditions: read-out: IZ; summary of the method: as §3
Escherichia coli [14] = assay: Antimicrobial activity against Escherichia coli at 100 ug/ml by agar plate diffusion technique; conditions: read-out: IZ; summary of the method: as §3
Pseudomonas aeruginosa [15] = assay: Antimicrobial activity against Pseudomonas aeruginosa at 25 ug/ml by agar plate diffusion technique; conditions: read-out: IZ; summary of the method: as §3
Pseudomonas aeruginosa [16] = assay: Antimicrobial activity against Pseudomonas aeruginosa at 50 ug/ml by agar plate diffusion technique; conditions: read-out: IZ; summary of the method: as §3
Pseudomonas aeruginosa [17] = assay: Antimicrobial activity against Pseudomonas aeruginosa at 100 ug/ml by agar plate diffusion technique; conditions: read-out: IZ; summary of the method: as §3
Bacillus subtilis [18] = assay: Antimicrobial activity against Bacillus subtilis at 25 ug/ml by agar plate diffusion technique; conditions: read-out: IZ; summary of the method: as §3
Bacillus subtilis [19] = assay: Antimicrobial activity against Bacillus subtilis at 50 ug/ml by agar plate diffusion technique; conditions: read-out: IZ; summary of the method: as §3
Bacillus subtilis [20] = assay: Antimicrobial activity against Bacillus subtilis at 100 ug/ml by agar plate diffusion technique; conditions: read-out: IZ; summary of the method: as §3
Staphylococcus aureus [21] = assay: Antimicrobial activity against Staphylococcus aureus at 25 ug/ml by agar plate diffusion technique; conditions: read-out: IZ; summary of the method: as §3
Staphylococcus aureus [22] = assay: Antimicrobial activity against Staphylococcus aureus at 50 ug/ml by agar plate diffusion technique; conditions: read-out: IZ; summary of the method: as §3
Staphylococcus aureus [23] = assay: Antimicrobial activity against Staphylococcus aureus at 100 ug/ml by agar plate diffusion technique; conditions: read-out: IZ; summary of the method: as §3
Candida albicans [24] = assay: Antimicrobial activity against Candida albicans at 25 ug/ml by paper disc method; conditions: read-out: IZ
Summary of the method: (§4)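 Paper disc method against A. niger and C. albicans, with compounds at 25, 50 and 100 µg/mL. Amphotericin-B as standard.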

Candida albicans [25] = assay: Antimicrobial activity against Candida albicans at 50 ug/ml by paper disc method; conditions: read-out: IZ; summary of the method: as §4
Candida albicans [26] = assay: Antimicrobial activity against Candida albicans at 100 ug/ml by paper disc method; conditions: read-out: IZ; summary of the method: as §4
Aspergillus niger [27] = assay: Antimicrobial activity against Aspergillus niger at 25 ug/ml by paper disc method; conditions: read-out: IZ; summary of the method: as §4
Aspergillus niger [28] = assay: Antimicrobial activity against Aspergillus niger at 50 ug/ml by paper disc method; conditions: read-out: IZ; summary of the method: as §4
Aspergillus niger [29] = assay: Antimicrobial activity against Aspergillus niger at 100 ug/ml by paper disc method; conditions: read-out: IZ; summary of the method: as §4

SMILES | IC50 [1] | IC50 [2] | IC50 [3] | IC50 [4] | inhibition [5] | Time (Metaphire posthuma [6]) | Time (Metaphire posthuma [7]) | Time (Metaphire posthuma [8]) | Time (Metaphire posthuma [9]) | Time (Metaphire posthuma [10]) | Time (Metaphire posthuma [11]) | zone of inhibition at 25 µg/mL (Escherichia coli [12]) | zone of inhibition at 50 µg/mL (Escherichia coli [13]) | zone of inhibition at 100 µg/mL (Escherichia coli [14]) | zone of inhibition at 25 µg/mL (Pseudomonas aeruginosa [15]) | zone of inhibition at 50 µg/mL (Pseudomonas aeruginosa [16]) | zone of inhibition at 100 µg/mL (Pseudomonas aeruginosa [17]) | zone of inhibition at 25 µg/mL (Bacillus subtilis [18]) | zone of inhibition at 50 µg/mL (Bacillus subtilis [19]) | zone of inhibition at 100 µg/mL (Bacillus subtilis [20]) | also measured
CSc1nc(-c2ccc(Cl)cc2)c(C#N)c(=O)n1C | 71 µg/mL (≈ 243 µM) | 56 µg/mL (≈ 192 µM) | 54 µg/mL (≈ 185 µM) | 64 µg/mL (≈ 219 µM) | 79.1% | 48.15 min | 39.29 min | 40.51 min | 60.96 min | 57.38 min | 55.12 min | 7.08 mm | 9.82 mm | 11.7 mm | 8.85 mm | 9.62 mm | 11.9 mm | 13.8 mm | 18.1 mm | 27.3 mm | zone of inhibition at 25 µg/mL (Staphylococcus aureus [21]): 9.68 mm; zone of inhibition at 50 µg/mL (Staphylococcus aureus [22]): 11.7 mm; zone of inhibition at 100 µg/mL (Staphylococcus aureus [23]): 15.8 mm; zone of inhibition at 25 µg/mL (Candida albicans [24]): 9.27 mm; zone of inhibition at 50 µg/mL (Candida albicans [25]): 13.8 mm; zone of inhibition at 100 µg/mL (Candida albicans [26]): 18.4 mm; zone of inhibition at 25 µg/mL (Aspergillus niger [27]): 9.92 mm; zone of inhibition at 50 µg/mL (Aspergillus niger [28]): 11 mm; zone of inhibition at 100 µg/mL (Aspergillus niger [29]): 18.7 mm
CSc1nc(-c2ccccc2Cl)c(C#N)c(=O)n1C | 81 µg/mL (≈ 278 µM) | 67 µg/mL (≈ 230 µM) | 72 µg/mL (≈ 247 µM) | 76 µg/mL (≈ 260 µM) | 72.2% | 55.29 min | 40.27 min | 40.61 min | 72.39 min | 55.8 min | 50.24 min | 9.64 mm | 10.2 mm | 12.4 mm | 8.52 mm | 10.4 mm | 12 mm | 14.2 mm | 19.3 mm | 28.8 mm | zone of inhibition at 25 µg/mL (Staphylococcus aureus [21]): 9.4 mm; zone of inhibition at 50 µg/mL (Staphylococcus aureus [22]): 12.3 mm; zone of inhibition at 100 µg/mL (Staphylococcus aureus [23]): 16.8 mm; zone of inhibition at 25 µg/mL (Candida albicans [24]): 9.18 mm; zone of inhibition at 50 µg/mL (Candida albicans [25]): 13.8 mm; zone of inhibition at 100 µg/mL (Candida albicans [26]): 20.8 mm; zone of inhibition at 25 µg/mL (Aspergillus niger [27]): 10.6 mm; zone of inhibition at 50 µg/mL (Aspergillus niger [28]): 10.6 mm; zone of inhibition at 100 µg/mL (Aspergillus niger [29]): 17.5 mm
